This note sets out measurements from ChEMBL document CHEMBL1131376, “Steroidal and nonsteroidal sulfamates as potent inhibitors of steroid sulfatase” (J Med Chem, 1998).

SMILES strings stand for the structures. A value given as a limit tells only on which side of the number the result lay.

The first experiment has as its target T1, Steryl-sulfatase (Homo sapiens) (UniProt P08842).
T1 sequence (whole entry): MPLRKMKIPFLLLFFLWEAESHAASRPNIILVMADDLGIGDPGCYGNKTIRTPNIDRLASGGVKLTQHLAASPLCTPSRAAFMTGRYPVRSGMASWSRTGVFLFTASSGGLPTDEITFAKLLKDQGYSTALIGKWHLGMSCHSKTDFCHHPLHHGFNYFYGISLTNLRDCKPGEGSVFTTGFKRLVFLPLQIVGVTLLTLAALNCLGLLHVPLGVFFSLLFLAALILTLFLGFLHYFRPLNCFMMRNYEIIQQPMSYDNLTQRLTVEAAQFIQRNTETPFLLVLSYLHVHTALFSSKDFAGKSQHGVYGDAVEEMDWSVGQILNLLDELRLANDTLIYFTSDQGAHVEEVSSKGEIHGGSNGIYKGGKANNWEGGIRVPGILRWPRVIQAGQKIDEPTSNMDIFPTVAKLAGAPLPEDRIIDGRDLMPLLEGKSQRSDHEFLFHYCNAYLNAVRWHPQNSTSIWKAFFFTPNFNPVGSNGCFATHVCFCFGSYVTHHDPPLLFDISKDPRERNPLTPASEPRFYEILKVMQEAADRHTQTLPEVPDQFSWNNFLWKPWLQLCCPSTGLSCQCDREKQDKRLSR
The experiment can be described thus: In vitro inhibition of Estrone Sulfatase in intact MCF-7 breast cancer cells at a concentration of 10 uM. Type of experiment: cell-based. The settings on record: MCF7.
With `NS(=O)(=O)Oc1cccc2c1CCC2=O`, the inhibition worked out at 74.1%.
With `NS(=O)(=O)Oc1ccc2c(c1)CCC=C2`, the inhibition worked out at 76.2%.
In turn, `Cc1cc(=O)oc2ccc(OS(N)(=O)=O)cc12` displayed an inhibition of 39.1%.
On the same count and under the same terms, in the case of `NS(=O)(=O)Oc1ccc2c(c1)CCC2=O` it was 71.3%; in that of `Cc1cc(=O)oc2cc(O)c(OS(N)(=O)=O)cc12`, less than 10%; in that of `NS(=O)(=O)Oc1ccc2c(c1)CCCC2=O`, 78.1%.
Turning to `NS(=O)(=O)Oc1ccc2c(c1)OC(=O)CC2`, the inhibition came to 28.5%.
The compound `NS(=O)(=O)Oc1ccc2c(c1)C(=O)CC2` yielded an inhibition of 99%.
`CC1CC(=O)Oc2cc(OS(N)(=O)=O)ccc21` (centres undefined) yielded an inhibition of 32.3%.
Same read-out and setting: in the case of `NS(=O)(=O)Oc1ccc2c(c1)OCC=C2` it was 99.3%; in that of `NS(=O)(=O)Oc1ccc2ccc(=O)oc2c1`, 90.4%.
Still for that read-out and setting: in the case of `Cc1c(C)c2ccc(OS(N)(=O)=O)c(C)c2oc1=O` it was 75.1%; in that of `NS(=O)(=O)Oc1ccc2c(c1)CCCC2`, 78.8%; in that of `NS(=O)(=O)Oc1ccc2c(C(F)(F)F)cc(=O)oc2c1`, 71.5%.
`COc1cc2ccc(=O)oc2cc1OS(N)(=O)=O` returned an inhibition of 72.1%.
Still for that read-out and setting: in the case of `Cc1cc(=O)oc2cc(OS(N)(=O)=O)c(OS(N)(=O)=O)cc12` it was 31.2%; in that of `NS(=O)(=O)Oc1ccc2c(c1)C(=O)CCC2`, 93.5%.

For a further experiment, the target named is T1, Steryl-sulfatase (Homo sapiens). The experiment is described as follows: In vitro inhibition of Estrone Sulfatase in placental microsomes at a concentration of 10 uM. The settings on record: Placenta.
In turn, `NS(=O)(=O)Oc1cccc2c1CCC2=O` showed an inhibition of less than 10%.
`NS(=O)(=O)Oc1ccc2c(c1)CCC=C2` came in with an inhibition of less than 10%.
Regarding `Cc1cc(=O)oc2ccc(OS(N)(=O)=O)cc12`, the inhibition was less than 10%.
The same measure, in the same setting: in the case of `Cc1c(C)c2ccc(OS(N)(=O)=O)cc2oc1=O` it was 96.9%.
`NS(=O)(=O)Oc1ccc2c(c1)CCC2=O`: the inhibition is 19.6%.
`Cc1cc(=O)oc2cc(O)c(OS(N)(=O)=O)cc12`: the inhibition is less than 10%.
Still for that read-out and setting: in the case of `NS(=O)(=O)Oc1ccc2c(c1)CCCC2=O` it was 16.1%; in that of `NS(=O)(=O)Oc1ccc2c(c1)OC(=O)CC2`, less than 10%.
On the same count and under the same terms, the result for `NS(=O)(=O)Oc1ccc2c(c1)C(=O)CC2` reads less than 10%; that for `CC1CC(=O)Oc2cc(OS(N)(=O)=O)ccc21` (centres undefined), 53.4%.
Take `NS(=O)(=O)Oc1ccc2c(c1)OCC=C2`: the inhibition was determined as 19.9%.
For the compound `NS(=O)(=O)Oc1ccc2ccc(=O)oc2c1`, the inhibition worked out at 78.2%.
The compound `Cc1c(C)c2ccc(OS(N)(=O)=O)c(C)c2oc1=O` had an inhibition of 17.4%.
`NS(=O)(=O)Oc1ccc2c(c1)CCCC2`: the inhibition is less than 10%.
Compound `NS(=O)(=O)Oc1ccc2c(C(F)(F)F)cc(=O)oc2c1` displayed an inhibition of 79.4%.
For `COc1cc2ccc(=O)oc2cc1OS(N)(=O)=O`, the inhibition is less than 10%.
With `Cc1cc(=O)oc2cc(OS(N)(=O)=O)c(OS(N)(=O)=O)cc12`, the inhibition is less than 10%.
`NS(=O)(=O)Oc1ccc2c(c1)C(=O)CCC2`: the inhibition is 12.3%.

The next experiment shares this target. The experiment is described as follows: In vitro inhibition of Estrone Sulfatase in placental microsomes at a concentration of 100 uM. The settings on record: Placenta. In short, it runs like this: (§1)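 Placental microsomes (100 000 g pellet; 125 µg protein/mL) incubated 30 min with [³H]estrone sulfate (4 × 10⁵ dpm) brought to 20 µM with unlabelled substrate, with or without inhibitor. Product extracted into toluene, with [4-¹⁴C]estrone to correct for procedural losses. % inhibition given as mean ± s.d. of triplicates.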
On to `NS(=O)(=O)Oc1cccc2c1CCC2=O`, for which the inhibition was less than 10%.
The same measure, in the same setting: in the case of `Cc1cc(=O)oc2cc(OS(N)(=O)=O)ccc12` it was 99%.
In turn, `NS(=O)(=O)Oc1ccc2c(c1)CCC=C2` yielded an inhibition of 34.5%.
The same measure, in the same setting: in the case of `Cc1cc(=O)oc2ccc(OS(N)(=O)=O)cc12` it was less than 10%; in that of `Cc1c(C)c2ccc(OS(N)(=O)=O)cc2oc1=O`, 99.2%.
`NS(=O)(=O)Oc1ccc2c(c1)CCC2=O` yielded an inhibition of 50.3%.
On the same count and under the same terms, in the case of `Cc1cc(=O)oc2cc(O)c(OS(N)(=O)=O)cc12` it was less than 10%; in that of `NS(=O)(=O)Oc1ccc2c(c1)CCCC2=O`, 56.1%.
`NS(=O)(=O)Oc1ccc2c(c1)OC(=O)CC2` gave an inhibition of 34.4%.
`NS(=O)(=O)Oc1ccc2c(c1)C(=O)CC2` registered an inhibition of less than 10%.
Take `CC1CC(=O)Oc2cc(OS(N)(=O)=O)ccc21` (centres undefined): the inhibition was determined as 82.1%.
`NS(=O)(=O)Oc1ccc2c(c1)OCC=C2` returned an inhibition of 47.2%.
The compound `NS(=O)(=O)Oc1ccc2ccc(=O)oc2c1` had an inhibition of 94.4%.
Consider `Cc1c(C)c2ccc(OS(N)(=O)=O)c(C)c2oc1=O`, for which the inhibition was found to be 12.5%.
In turn, `NS(=O)(=O)Oc1ccc2c(c1)CCCC2` returned an inhibition of 12.5%.
`NS(=O)(=O)Oc1ccc2c(C(F)(F)F)cc(=O)oc2c1` yielded an inhibition of 96.3%.
Take `COc1cc2ccc(=O)oc2cc1OS(N)(=O)=O`: the inhibition is 69.9%.
The compound `Cc1cc(=O)oc2cc(OS(N)(=O)=O)c(OS(N)(=O)=O)cc12` displayed an inhibition of less than 10%.
The same measure, in the same setting: in the case of `NS(=O)(=O)Oc1ccc2c(c1)C(=O)CCC2` it was 27%.

For the next experiment the target is unchanged. The experiment can be described thus: In vitro inhibition of Estrone Sulfatase in placental microsomes at a concentration of 50 uM. The settings on record: Placenta. In short, it runs like this:
as §1
Take `NS(=O)(=O)Oc1cccc2c1CCC2=O`: the inhibition was less than 10%.
The same measure, in the same setting: in the case of `Cc1cc(=O)oc2cc(OS(N)(=O)=O)ccc12` it was 97.8%; in that of `NS(=O)(=O)Oc1ccc2c(c1)CCC=C2`, 33.2%; in that of `Cc1cc(=O)oc2ccc(OS(N)(=O)=O)cc12`, less than 10%.
As to `Cc1c(C)c2ccc(OS(N)(=O)=O)cc2oc1=O`, the inhibition worked out at 98.8%.
In the case of `NS(=O)(=O)Oc1ccc2c(c1)CCC2=O`, the inhibition amounted to 37.7%.
`Cc1cc(=O)oc2cc(O)c(OS(N)(=O)=O)cc12` had an inhibition of less than 10%.
`NS(=O)(=O)Oc1ccc2c(c1)CCCC2=O`: the inhibition is 54.3%.
As to `NS(=O)(=O)Oc1ccc2c(c1)OC(=O)CC2`, the inhibition was 15%.
The compound `NS(=O)(=O)Oc1ccc2c(c1)C(=O)CC2` showed an inhibition of less than 10%.
On to `CC1CC(=O)Oc2cc(OS(N)(=O)=O)ccc21` (centres undefined), for which the inhibition came out at 70.6%.
On the same count and under the same terms, the result for `NS(=O)(=O)Oc1ccc2c(c1)OCC=C2` reads 36.9%; that for `NS(=O)(=O)Oc1ccc2ccc(=O)oc2c1`, 91.9%; that for `Cc1c(C)c2ccc(OS(N)(=O)=O)c(C)c2oc1=O`, 11.5%.
Compound `NS(=O)(=O)Oc1ccc2c(c1)CCCC2` showed an inhibition of less than 10%.
In the case of `NS(=O)(=O)Oc1ccc2c(C(F)(F)F)cc(=O)oc2c1`, the inhibition turned out to be 94.3%.
For the compound `COc1cc2ccc(=O)oc2cc1OS(N)(=O)=O`, the inhibition amounted to 42.9%.
In turn, `Cc1cc(=O)oc2cc(OS(N)(=O)=O)c(OS(N)(=O)=O)cc12` registered an inhibition of less than 10%.
`NS(=O)(=O)Oc1ccc2c(c1)C(=O)CCC2` showed an inhibition of 16.5%.

Another experiment shares this target. The experiment can be described thus: In vitro inhibition of Estrone Sulfatase in intact MCF-7 breast cancer cells at a concentration of 0.1 uM. It counts as cell-based. The settings on record: MCF7.
`NS(=O)(=O)Oc1cccc2c1CCC2=O` displayed an inhibition of less than 10%.
`Cc1cc(=O)oc2cc(OS(N)(=O)=O)ccc12` came in with an inhibition of 42.9%.
Same read-out and setting: in the case of `NS(=O)(=O)Oc1ccc2c(c1)CCC=C2` it was 49%; in that of `Cc1cc(=O)oc2ccc(OS(N)(=O)=O)cc12`, less than 10%.
`NS(=O)(=O)Oc1ccc2c(c1)CCC2=O`: the inhibition was 13.5%.
In the case of `Cc1cc(=O)oc2cc(O)c(OS(N)(=O)=O)cc12`, the inhibition is less than 10%.
In the case of `NS(=O)(=O)Oc1ccc2c(c1)CCCC2=O`, the inhibition was less than 10%.
With `NS(=O)(=O)Oc1ccc2c(c1)OC(=O)CC2`, the inhibition came to 12%.
Take `NS(=O)(=O)Oc1ccc2c(c1)C(=O)CC2`: the inhibition is 33%.
Same read-out and setting: in the case of `CC1CC(=O)Oc2cc(OS(N)(=O)=O)ccc21` (centres undefined) it was less than 10%; in that of `NS(=O)(=O)Oc1ccc2c(c1)OCC=C2`, 11.4%.
With `NS(=O)(=O)Oc1ccc2ccc(=O)oc2c1`, the inhibition worked out at 23.9%.
Take `Cc1c(C)c2ccc(OS(N)(=O)=O)c(C)c2oc1=O`: the inhibition came to 9.3%.
Compound `NS(=O)(=O)Oc1ccc2c(c1)CCCC2` yielded an inhibition of 51.7%.
On to `NS(=O)(=O)Oc1ccc2c(C(F)(F)F)cc(=O)oc2c1`, for which the inhibition turned out to be 9.9%.
`COc1cc2ccc(=O)oc2cc1OS(N)(=O)=O` showed an inhibition of 33.8%.
As to `Cc1cc(=O)oc2cc(OS(N)(=O)=O)c(OS(N)(=O)=O)cc12`, the inhibition was less than 10%.
Same read-out and setting: the result for `NS(=O)(=O)Oc1ccc2c(c1)C(=O)CCC2` reads 10.4%.

The next experiment has the same target. The experiment is described as follows: In vitro inhibition of Estrone Sulfatase in intact MCF-7 breast cancer cells at a concentration of 1.0 uM. Type of experiment: cell-based. The settings on record: MCF7.
Take `NS(=O)(=O)Oc1cccc2c1CCC2=O`: the inhibition came to 15.5%.
Consider `Cc1cc(=O)oc2cc(OS(N)(=O)=O)ccc12`, for which the inhibition is 85.6%.
`NS(=O)(=O)Oc1ccc2c(c1)CCC=C2`: the inhibition worked out at 60.6%.
Turning to `Cc1cc(=O)oc2ccc(OS(N)(=O)=O)cc12`, the inhibition worked out at 17.4%.
Still for that read-out and setting: in the case of `NS(=O)(=O)Oc1ccc2c(c1)CCC2=O` it was 22.6%.
Regarding `Cc1cc(=O)oc2cc(O)c(OS(N)(=O)=O)cc12`, the inhibition was less than 10%.
Compound `NS(=O)(=O)Oc1ccc2c(c1)CCCC2=O` displayed an inhibition of 11.7%.
In turn, `NS(=O)(=O)Oc1ccc2c(c1)OC(=O)CC2` had an inhibition of 30.2%.
`NS(=O)(=O)Oc1ccc2c(c1)C(=O)CC2`: the inhibition is 91%.
Same read-out and setting: the result for `CC1CC(=O)Oc2cc(OS(N)(=O)=O)ccc21` (centres undefined) reads less than 10%; that for `NS(=O)(=O)Oc1ccc2c(c1)OCC=C2`, 68.2%.
`NS(=O)(=O)Oc1ccc2ccc(=O)oc2c1` showed an inhibition of 66%.
Same read-out and setting: in the case of `Cc1c(C)c2ccc(OS(N)(=O)=O)c(C)c2oc1=O` it was 46.4%.
Consider `NS(=O)(=O)Oc1ccc2c(c1)CCCC2`, for which the inhibition is 56.7%.
On the same count and under the same terms, in the case of `NS(=O)(=O)Oc1ccc2c(C(F)(F)F)cc(=O)oc2c1` it was 28.3%; in that of `COc1cc2ccc(=O)oc2cc1OS(N)(=O)=O`, 34.1%; in that of `Cc1cc(=O)oc2cc(OS(N)(=O)=O)c(OS(N)(=O)=O)cc12`, less than 10%.
In turn, `NS(=O)(=O)Oc1ccc2c(c1)C(=O)CCC2` came in with an inhibition of 47.8%.
